What was measured:
Rattus norvegicus [1] = experiment: Maximum fall in systolic blood pressure, intervals from 1 to 6 hours at a dose of 100 mg/kg administered per orally; assay type: functional, Artery; details: route oral
Procedure, shortened: (§1)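 DOCA/NaCl-treated hypertensive rats, kept at least 2 months after surgery (body weight 300–450 g), selected at systolic pressure of 160 mmHg or more. Compound given orally by dosing needle into the esophagus as a solution or suspension in 1% w/v methylcellulose. Systolic pressure measured by tail-cuff in restrained rats at 33.5 °C, before dosing and at intervals from 1 to 6 h; each reading was the mean of at least six recordings.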

Rattus norvegicus [2] = experiment: Maximum fall in systolic blood pressure at interval from 1 to 6 hours at a dose of 30 mg/kg when administered perorally in rats; assay type: functional, Artery; details: route oral; procedure, shortened: as §1
Rattus norvegicus [3] = experiment: Maximum fall in systolic blood pressure, intervals from 1 to 6 hours at a dose of 10 mg/kg administered per orally; assay type: functional, Artery; details: route oral; procedure, shortened: as §1
Rattus norvegicus [4] = experiment: Maximum fall in systolic blood pressure at interval from 1 to 6 hours at a dose of 3 mg/kg when administered perorally in rats; assay type: functional, Artery; details: route oral; procedure, shortened: as §1
Rattus norvegicus [5] = experiment: Maximum fall in systolic blood pressure at interval from 1 to 6 hours at a dose of 1 mg/kg when administered perorally in rats; assay type: functional, Artery; details: route oral; procedure, shortened: as §1
Rattus norvegicus [6] = experiment: Maximum fall in systolic blood pressure at interval from 1 to 6 hours at a dose of 0.3 mg/kg when administered perorally in rats; assay type: functional, Artery; details: route oral; procedure, shortened: as §1
Rattus norvegicus [7] = experiment: Maximum fall in systolic blood pressure at interval from 1 to 6 hours at a dose of 300 mg/kg when administered perorally in rats; assay type: functional, Artery; details: route oral; procedure, shortened: as §1
Rattus norvegicus [8] = species: Rattus norvegicus; experiment: Compound was tested at 9.7e-6M for inhibition of spontaneous activity in rat isolated portal vein

| Structure (SMILES) | Max fall in blood pressure (Rattus norvegicus [1]) [mmHg] | Max fall in blood pressure (Rattus norvegicus [2]) [mmHg] | Max fall in blood pressure (Rattus norvegicus [3]) [mmHg] | further results |
| --- | --- | --- | --- | --- |
| CC1(C)Oc2ccc([N+](=O)[O-])cc2[C@@H](NCCN2CCCC2)[C@@H]1O.Cl.Cl | 23 | – | – | – |
| CC1(C)Oc2c(ccc3ccccc23)[C@@H](N2CCCC2)[C@@H]1O | 4 | – | – | – |
| CN(C)[C@@H]1c2cc([N+](=O)[O-])ccc2OC(C)(C)[C@H]1O.Cl | 29 | – | – | – |
| CC1(C)Oc2ccccc2[C@@H](N2CCCC2)[C@@H]1O.Cl | 46 | 10 | – | – |
| CC1(C)Oc2ccc([N+](=O)[O-])cc2[C@@H](N2CCCC2)[C@@H]1O.CS(=O)(=O)O | – | – | 98 | Max fall in blood pressure (Rattus norvegicus [4]): 79 mmHg; Max fall in blood pressure (Rattus norvegicus [5]): 52 mmHg |
| CC1(C)Oc2cc([N+](=O)[O-])ccc2[C@@H](N2CCCCC2)[C@@H]1O.Cl | 79 | – | 48 | Max fall in blood pressure (Rattus norvegicus [4]): 18 mmHg |
| CC1(C)Oc2ccc([N+](=O)[O-])cc2[C@@H](NCC2CC2)[C@@H]1O.Cl | 13 | – | – | – |
| CC1(C)Oc2ccc([N+](=O)[O-])cc2[C@@H](N2CCOCC2)[C@@H]1O.Cl | 70 | 55 | 23 | – |
| CC1(C)Oc2ccc(C(N)=O)cc2[C@@H](N2CCCC2)[C@@H]1O.CS(=O)(=O)O | 21 | – | – | – |
| COC(=O)c1ccc2c(c1)[C@@H](N1CCCC1)[C@H](O)C(C)(C)O2.CS(=O)(=O)O | – | 65 | 58 | Max fall in blood pressure (Rattus norvegicus [4]): 14 mmHg |
| CC(=O)c1ccc2c(c1)[C@@H](N1CCCCC1)[C@H](O)C(C)(C)O2.Cl | 127 | 65 | 51 | Max fall in blood pressure (Rattus norvegicus [4]): 12 mmHg |
| COC(=O)C1=C(C)NC(C)=C(C(=O)OC)C1c1ccccc1[N+](=O)[O-] [NIFEDIPINE] | – | – | – | Max fall in blood pressure (Rattus norvegicus [6]): 20 mmHg; Max fall in blood pressure (Rattus norvegicus [4]): 51 mmHg; Max fall in blood pressure (Rattus norvegicus [5]): 33 mmHg |
| CC(C)(C)N[C@@H]1c2cc([N+](=O)[O-])ccc2OC(C)(C)[C@H]1O.CS(=O)(=O)O | 7 | – | – | – |
| CC1(C)Oc2ccc([N+](=O)[O-])cc2[C@@H](N2CCCCC2)[C@@H]1O.CS(=O)(=O)O | – | – | 105 | Max fall in blood pressure (Rattus norvegicus [4]): 73 mmHg; Max fall in blood pressure (Rattus norvegicus [5]): 28 mmHg |
| CC1(C)Oc2ccc([N+](=O)[O-])cc2[C@@H](NC2CC2)[C@@H]1O.CS(=O)(=O)O | 95 | – | 31 | – |
| CC(C)N[C@@H]1c2cc([N+](=O)[O-])ccc2OC(C)(C)[C@H]1O.Cl | 36 | – | – | Max fall in blood pressure (Rattus norvegicus [7]): 69 mmHg |
| CC1(C)Oc2ccc([N+](=O)[O-])cc2[C@@H](N)[C@@H]1O.Cl | 45 | 23 | – | – |
| CC1(C)Oc2cc(C#N)ccc2[C@@H](N2CCCCC2)[C@@H]1O.Cl | 33 | 7 | – | – |
| CC1(C)Oc2ccc3ccccc3c2[C@@H](N2CCCCC2)[C@@H]1O.Cl | 4 | – | – | – |
| CC1(C)Oc2ccc(F)cc2[C@@H](N2CCCCC2)[C@@H]1O.Cl | 26 | – | 16 | – |
| CC1(C)Oc2ccc(C#N)cc2[C@@H](N2CCCC2)[C@@H]1O.Cl | – | – | – | Max fall in blood pressure (Rattus norvegicus [6]): 15 mmHg; Inhibition (Rattus norvegicus [8]): 32%; Max fall in blood pressure (Rattus norvegicus [4]): 117 mmHg; Max fall in blood pressure (Rattus norvegicus [5]): 43 mmHg |
| CS(=O)(=O)O.Cc1c([N+](=O)[O-])ccc2c1OC(C)(C)[C@@H](O)[C@@H]2N1CCCCC1 | 39 | – | – | – |
| CC1(C)Oc2ccc([N+](=O)[O-])cc2[C@@H](NCCO)[C@@H]1O.Cl | 27 | – | – | – |
| CC1(C)Oc2ccc(N)cc2[C@@H](N2CCCC2)[C@@H]1O.Cl.Cl | 6 | – | – | – |
| CC1(C)Oc2ccc(C#N)cc2[C@@H](N2CCCCC2)[C@@H]1O.Cl | – | – | 107 | Max fall in blood pressure (Rattus norvegicus [6]): 29 mmHg; Max fall in blood pressure (Rattus norvegicus [4]): 88 mmHg; Max fall in blood pressure (Rattus norvegicus [5]): 35 mmHg |

| Structure (SMILES) | Max fall in blood pressure (Rattus norvegicus [1]) [mmHg] | Max fall in blood pressure (Rattus norvegicus [2]) [mmHg] | Max fall in blood pressure (Rattus norvegicus [3]) [mmHg] | further results |
| --- | --- | --- | --- | --- |
| CC1(C)Oc2cccc(C#N)c2[C@@H](N2CCCCC2)[C@@H]1O.Cl | 33 | – | 13 | – |
| CC1CCC(C)N1[C@@H]1c2cc([N+](=O)[O-])ccc2OC(C)(C)[C@H]1O.Cl (stereo not given in full) | – | 26 | – | – |
| NNc1nncc2ccccc12 [HYDRALAZINE] | – | – | 113 | Inhibition (Rattus norvegicus [8]): 40%; Max fall in blood pressure (Rattus norvegicus [4]): 65 mmHg; Max fall in blood pressure (Rattus norvegicus [5]): 32 mmHg |
| CN[C@@H]1c2cc([N+](=O)[O-])ccc2OC(C)(C)[C@H]1O.Cl | 43 | 21 | – | – |
| COc1ccc2c(c1)[C@@H](N1CCCC1)[C@H](O)C(C)(C)O2.Cl | 17 | 29 | – | – |
| CC(O)c1ccc2c(c1)[C@@H](N1CCCCC1)[C@H](O)C(C)(C)O2.Cl (stereo not given in full) | – | 115 | 20 | – |
| CC1(C)Oc2c(C#N)cccc2[C@@H](N2CCCCC2)[C@@H]1O.Cl | 33 | – | 5 | – |
| CC1(C)Oc2cccc([N+](=O)[O-])c2[C@@H](N2CCCCC2)[C@@H]1O.Cl | 12 | – | – | – |
| CC1(C)Oc2ccc([N+](=O)[O-])cc2[C@@H](N2CCCCCC2)[C@@H]1O.Cl | 96 | – | 17 | – |
| CC1(C)Oc2ccc(C(=O)O)cc2[C@@H](N2CCCC2)[C@@H]1O | – | – | 2 | – |
| CC1CCN([C@@H]2c3cc([N+](=O)[O-])ccc3OC(C)(C)[C@H]2O)CC1.Cl | – | – | 28 | – |
| Cc1ccc2c(c1)[C@@H](N1CCCCC1)[C@H](O)C(C)(C)O2.Cl | 43 | 44 | 34 | – |
| CCN(CC)[C@@H]1c2cc([N+](=O)[O-])ccc2OC(C)(C)[C@H]1O.Cl | 54 | 34 | – | – |
| CC1(C)Oc2ccc([N+](=O)[O-])cc2[C@@H](N2C3CCCC2CCC3)[C@@H]1O.CS(=O)(=O)O | – | – | 20 | – |
| CC1(C)Oc2ccc([N+](=O)[O-])cc2[C@@H](NCCCO)[C@@H]1O.Cl | 28 | – | – | – |
| CC1(C)Oc2ccc([N+](=O)[O-])cc2[C@@H](N2CCN(c3ccccc3)CC2)[C@@H]1O.Cl | – | – | 10 | – |
| CC1(C)Oc2ccc(Cl)cc2[C@@H](N2CCCCC2)[C@@H]1O.Cl | 69 | 7 | – | – |
| CC1(C)Oc2ccc([N+](=O)[O-])cc2[C@@H](N2CCCCCCC2)[C@@H]1O.Cl | – | 82 | 53 | Max fall in blood pressure (Rattus norvegicus [4]): 34 mmHg |
| CC(=O)c1ccc2c(c1)[C@@H](N1CCCC1)[C@H](O)C(C)(C)O2.Cl | 78 | 66 | 53 | Max fall in blood pressure (Rattus norvegicus [4]): 39 mmHg |
| CC1(C)Oc2cc([N+](=O)[O-])ccc2[C@@H](N2CCCC2)[C@@H]1O.CS(=O)(=O)O | – | – | 99 | Max fall in blood pressure (Rattus norvegicus [4]): 90 mmHg; Max fall in blood pressure (Rattus norvegicus [5]): 44 mmHg |
| Cc1ccc2c(c1)[C@@H](N1CCCC1)[C@H](O)C(C)(C)O2.Cl | 9 | – | – | – |
| CC1(C)Oc2ccc(C(N)=O)cc2[C@@H](N2CCCCC2)[C@@H]1O.CS(=O)(=O)O | 30 | – | 9 | – |
| CC(=O)Nc1ccc2c(c1)[C@@H](N1CCCCC1)[C@H](O)C(C)(C)O2.CS(=O)(=O)O | 14 | – | 6 | – |
| C/C(=N\O)c1ccc2c(c1)[C@@H](N1CCCCC1)[C@H](O)C(C)(C)O2.CS(=O)(=O)O | 74 | 80 | 17 | – |

From ChEMBL document CHEMBL1122483, “Synthesis and antihypertensive activity of substituted trans-4-amino-3,4-dihydro-2,2-dimethyl-2H-1-benzopyran-3-ols” (1983)
